According to ChEMBL document CHEMBL2040839, “Novel cinnamic acid/4-aminoquinoline conjugates bearing non-proteinogenic amino acids: towards the development of potential dual action antimalarials” (Eur J Med Chem, 2012):

Assays:
Heme = experiment: Inhibition of heme polymerization at 1 mM after 48 hrs by spectrophotometry relative to chloroquine
Procedure, shortened: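 Hemin chloride in DMSO (5.2 mg/mL) mixed with compound in DMSO (0.1–1 mM), in triplicate; water or DMSO as negative control, 1 mM CQ as positive. β-hematin formation started with 0.2 M acetate buffer pH 4.4, then 48 h at 37 °C. Pellet washed with DMSO, dissolved in 0.2 M NaOH, diluted 1:6 in 0.1 M NaOH, read at 405 nm.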

Plasmodium falciparum = experiment: Antiplasmodial activity against chloroquine-resistant blood-stage Plasmodium falciparum W2 after 48 hrs by flow cytometric analysis; assay type: functional, organism-based; details: W2, 48 h
Procedure, shortened: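 Synchronized ring-stage W2 parasites cultured 48 h with multiple compound concentrations (from 1000× DMSO stocks) in RPMI 1640 with 10% human serum or 0.5% Albumax. Cells then fixed in 1% formaldehyde/PBS pH 7.4 for 48 h at room temperature and stained with YOYO-1 (1 nM) in 0.1% Triton X-100. Parasitemia read by flow cytometry. IC50 taken from percent-of-control parasitemia curves, R2 >0.95.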

[1] = Inhibition of Plasmodium falciparum falcipain 2 using substrate benzoxycarbonyl-Leu-Arg-7-amino-4-methyl-coumarin preincubated for 30 mins before substrate addition by fluorescence assay
Procedure, shortened: (§1)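 Recombinant enzyme (1 nM) incubated with inhibitor at varied concentrations (from 10 mM DMSO stocks) in 100 mM sodium acetate pH 5.5, 10 mM DTT, 30 min at room temperature. Substrate then added at 25 μM final. Fluorescence monitored continuously for 30 min at room temperature; IC50 from curve fitting. FP3 tested only for compounds with FP2 IC50 < 50 μM.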

[2] = Inhibition of Plasmodium falciparum falcipain 3 using substrate benzoxycarbonyl-Leu-Arg-7-amino-4-methyl-coumarin preincubated for 30 mins before substrate addition by fluorescence assay; procedure, shortened: as §1

SMILES | inhibition (Heme) [%] | IC50 (Plasmodium falciparum) [µM] | IC50 [1] [µM] | IC50 [2] [µM]
O=C(/C=C/c1ccc(F)cc1)Nc1ccnc2cc(Cl)ccc12 | < 50 | > 10 | > 50 | 
CC(C)C[C@@H](NC(=O)/C=C/c1cccc([N+](=O)[O-])c1)C(=O)N[C@H](CCc1ccccc1)C(=O)Nc1ccnc2cc(Cl)ccc12 | < 50 | 2.1 | 28.1 | > 50
CC(C)C[C@@H](NC(=O)/C=C/c1ccccc1[N+](=O)[O-])C(=O)N[C@H](CCc1ccccc1)C(=O)Nc1ccnc2cc(Cl)ccc12 | 50 | 1.66 | > 50 | 
O=C(/C=C/c1ccccc1[N+](=O)[O-])Nc1ccnc2cc(Cl)ccc12 | < 50 | > 10 | 23.6 | > 50
O=C(/C=C/c1ccc([N+](=O)[O-])cc1)Nc1ccnc2cc(Cl)ccc12 | < 50 | > 10 | > 50 | 
O=C(/C=C/c1ccc(Br)cc1)Nc1ccnc2cc(Cl)ccc12 | < 50 | > 10 | 33.1 | > 50
CC(C)C[C@H](NC(=O)[C@H]1O[C@@H]1C(=O)O)C(=O)NCCCCN=C(N)N [E-64] |  |  | 0.0246 | 
CC(C)c1ccc(/C=C/C(=O)Nc2ccnc3cc(Cl)ccc23)cc1 | < 50 | > 10 | > 50 | 
Cc1ccc(/C=C/C(=O)Nc2ccnc3cc(Cl)ccc23)cc1 | < 50 | > 10 | 28.5 | > 50
O=C(/C=C/c1ccccc1)Nc1ccnc2cc(Cl)ccc12 | < 50 | > 10 | > 50 | 
O=C(/C=C/c1cccc([N+](=O)[O-])c1)Nc1ccnc2cc(Cl)ccc12 | < 50 | > 10 | 14.2 | > 50
O=C(/C=C/c1ccc(Cl)cc1)Nc1ccnc2cc(Cl)ccc12 | < 50 | > 10 | 41.3 | > 50
CCN(CC)CCCC(C)Nc1ccnc2cc(Cl)ccc12 (centres undefined) | > 75 |  |  | 
CC(C)C[C@@H](NC(=O)/C=C/c1ccccc1)C(=O)N[C@H](CCc1ccccc1)C(=O)Nc1ccnc2cc(Cl)ccc12 | < 50 | 4.89 | 19.6 | > 50
C[C@@H]1CC[C@H]2[C@@H](C)C(=O)O[C@@H]3O[C@@]4(C)CC[C@@H]1[C@]32OO4 [ARTEMISININ] |  | 0.00876 |  | 
CC(C)C[C@@H](NC(=O)/C=C/c1ccc(F)cc1)C(=O)N[C@H](CCc1ccccc1)C(=O)Nc1ccnc2cc(Cl)ccc12 | < 50 | 4.67 | 50 | 
CC(C)C[C@@H](NC(=O)/C=C/c1ccc([N+](=O)[O-])cc1)C(=O)N[C@H](CCc1ccccc1)C(=O)Nc1ccnc2cc(Cl)ccc12 | > 75 | 1.23 | > 50 | 
O=C(/C=C/c1cccc(F)c1)Nc1ccnc2cc(Cl)ccc12 | < 50 | > 10 | > 50 | 
CC(C)C[C@@H](NC(=O)/C=C/c1ccc(C(C)C)cc1)C(=O)N[C@H](CCc1ccccc1)C(=O)Nc1ccnc2cc(Cl)ccc12 | < 50 | 0.83 | > 50 | 
Cc1ccc(/C=C/C(=O)N[C@H](CC(C)C)C(=O)N[C@H](CCc2ccccc2)C(=O)Nc2ccnc3cc(Cl)ccc23)cc1 | > 75 | 1.96 | > 50 | 
COc1ccc(/C=C/C(=O)Nc2ccnc3cc(Cl)ccc23)cc1 | < 50 | > 10 | > 50 | 
CC(C)C[C@@H](NC(=O)/C=C/c1ccc(Cl)cc1)C(=O)N[C@H](CCc1ccccc1)C(=O)Nc1ccnc2cc(Cl)ccc12 | < 50 | 2.89 | > 50 | 
CC(C)C[C@@H](NC(=O)/C=C/c1cccc(F)c1)C(=O)N[C@H](CCc1ccccc1)C(=O)Nc1ccnc2cc(Cl)ccc12 | < 50 | 5.43 | 23.1 | > 50
COc1ccc(/C=C/C(=O)N[C@H](CC(C)C)C(=O)N[C@H](CCc2ccccc2)C(=O)Nc2ccnc3cc(Cl)ccc23)cc1 | 50 | 10.8 | > 50 | 
CC(C)C[C@H](NC(=O)/C=C/c1ccccc1)C(=O)N[C@@H](CCc1ccccc1)C(=O)Nc1ccnc2cc(Cl)ccc12 |  | 8 | 50 | 
CC(C)C[C@@H](NC(=O)/C=C/c1ccc(Br)cc1)C(=O)N[C@H](CCc1ccccc1)C(=O)Nc1ccnc2cc(Cl)ccc12 | < 50 | 2.55 | 48.3 | > 50
CC(C)C[C@@H](NC(=O)/C=C/c1ccc(N)cc1)C(=O)N[C@H](CCc1ccccc1)C(=O)Nc1ccnc2cc(Cl)ccc12 | > 75 | 3.28 | 20.3 | > 50
